# Results published in ChEMBL document CHEMBL4028846, “Insights on the Interaction between Transthyretin and Aβ in Solution. A Saturation Transfer Difference (STD) NMR Analysis of the Role of Iododiflunisal” (J Med Chem, 2017).
# Activity calls are given as the source filed them. No cut-off for these calls is given here.
# Experiments:
# Transthyretin [1] = target: T1, Transthyretin (Homo sapiens, UniProt P02766); assay: Binding affinity to recombinant human transthyretin expressed in Escherichia coli BL21 at 1:20 to 1:50 […] molar ratio by STD-NMR spectroscopic method
# In short: (§1)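 Human recombinant WT TTR expressed in E. coli, purified by ion exchange then preparative gel electrophoresis. Protein 20−50 μM in PBS pH 6.0, […] 1:20 to 1:50, 298−313 K, optimized per case. On-resonance at aliphatic region (δ −0.2 to 0.16 ppm), off-resonance δ 100 ppm. Saturation by 20 ms PC9 pulse train, 2 s total, 600 MHz.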
# Transthyretin [2] = target: T1, Transthyretin; assay: Binding affinity to recombinant human transthyretin expressed in Escherichia coli BL21 by STD-NMR spectroscopic method
# In short: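 Human recombinant WT TTR expressed in E. coli, purified by ion exchange then preparative gel electrophoresis. On-resonance at aliphatic region (δ −0.2 to 0.16 ppm), off-resonance δ 100 ppm. Saturation by 20 ms PC9 pulse train, 2 s total, 600 MHz.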
# Transthyretin [3] = target: T1, Transthyretin; assay: Binding affinity to recombinant human transthyretin expressed in Escherichia coli BL21 at 1:50 protein to ligand molar ratio by STD-NMR spectroscopic method; in short: as §1
# Transthyretin [4] = target: T1, Transthyretin; assay: Binding affinity to recombinant human transthyretin expressed in Escherichia coli BL21 at 1:4 protein to ligand molar ratio in presence of EGCG by STD-NMR spectroscopic method
# Transthyretin [5] = target: T1, Transthyretin; assay: Binding affinity to recombinant human transthyretin expressed in Escherichia coli BL21 at 1:45 protein to ligand molar ratio in presence of EGCG by STD-NMR spectroscopic method
# Transthyretin [6] = target: T1, Transthyretin; assay: Binding affinity to recombinant human transthyretin expressed in Escherichia coli BL21 at 1:45 protein to ligand molar ratio by STD-NMR spectroscopic method; in short: as §1
# Transthyretin [7] = target: T1, Transthyretin; assay: Binding affinity to recombinant human transthyretin expressed in Escherichia coli BL21 at 1:45 protein to ligand molar ratio in presence of IDIF by STD-NMR spectroscopic method
molecule,measurement,setting,value
H-YEVHHQKLVFF-OH,Activity,Transthyretin [1],inactive
O=C(O[C@@H]1Cc2c(O)cc(O)cc2O[C@@H]1c1cc(O)c(O)c(O)c1)c1cc(O)c(O)c(O)c1 [EPIGALOCATECHIN GALLATE],Kd,Transthyretin [2],400 nM
same,Activity,Transthyretin [3],Active
CN(C)C[C@H](O)[C@@H](O)[C@H](O)[C@H](O)CO.O=C(O)c1cc(-c2ccc(F)cc2F)cc(I)c1O,Activity,Transthyretin [1],Active
same,Activity,Transthyretin [4],Active
CC(C)C[C@H](NC(=O)[C@H](CCCCN)NC(=O)[C@H](CCC(N)=O)NC(=O)[C@H](Cc1cnc[nH]1)NC(=O)[C@H](Cc1cnc[nH]1)NC(=O)[C@@H](N)C(C)C)C(=O)N[C@H](C(=O)N[C@@H](Cc1ccccc1)C(=O)N[C@@H](Cc1ccccc1)C(=O)N[C@@H](C)C(=O)N[C@@H](CCC(=O)O)C(=O)N[C@@H](CC(=O)O)C(=O)N[C@H](C(=O)NCC(=O)N[C@@H](CO)C(=O)N[C@@H](CC(N)=O)C(=O)N[C@@H](CCCCN)C(=O)O)C(C)C)C(C)C,Activity,Transthyretin [5],inactive
same,Activity,Transthyretin [6],Active
same,Activity,Transthyretin [7],Active
C[C@H](NC(=O)[C@@H](N)CC(=O)O)C(=O)N[C@@H](CCC(=O)O)C(=O)N[C@@H](Cc1ccccc1)C(=O)N[C@@H](CCCNC(=N)N)C(=O)N[C@@H](Cc1cnc[nH]1)C(=O)N[C@@H](CC(=O)O)C(=O)N[C@@H](CO)C(=O)NCC(=O)N[C@@H](Cc1ccc(O)cc1)C(=O)N[C@@H](CCC(=O)O)C(=O)O,Activity,Transthyretin [1],inactive
CN(C)C[C@H](O)[C@@H](O)[C@H](O)[C@H](O)CO.O=C(O)c1cc(-c2ccc(F)cc2F)ccc1O,Activity,Transthyretin [1],Active
